Laboratory results published in the EternaBench riboswitch data.

Test system: MS2 coat protein
Assay: apparent Kd, MS2 coat protein; higher = weaker binding; RNA-MaP array; FMN 200 µM where present
In short: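 On Illumina sequencing-chip clusters, designs were transcribed by stalled E. coli RNA polymerase and titrated with SNAP-549-labelled MS2 coat protein (0.7 or 1.5 nM, doubling to 3 µM), without and then with constant ligand, in 100 mM Tris-HCl pH 7.5, 80 mM KCl, 4 mM MgCl2, BSA, DTT, yeast tRNA and Tween-20. Apparent Kd is the median of filtered per-cluster curve fits to green signal normalised to red-channel RNA signal and control-cluster median Fmax.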

[1] = designed as: OFF switch for flavin mononucleotide, no ligand
[2] = ligand present: flavin mononucleotide, designed as: OFF switch for flavin mononucleotide
[3] = designed as: ON switch for flavin mononucleotide, no ligand
[4] = ligand present: flavin mononucleotide, designed as: ON switch for flavin mononucleotide

| Sequence | apparent Kd [1] | apparent Kd [2] | apparent Kd [3] | apparent Kd [4] |
| --- | --- | --- | --- | --- |
| UGGUGACGUGUAGGAUAUGGAGGUGGGUUUUGGCCAGAAGGACAUGAGGAUCACCCAUGUGGUAGAGGGUUGGCGGCGGCCCGU | 0.0169 µM | 0.0151 µM | – | – |
| UGGUGGAAGCAGGAUAUGCUAGAAGUGUAGAAUGCAGAAGGGCUAACAUGAGGAUCACCCAUGUAAGAGGUGUU | 0.319 µM | 0.237 µM | – | – |
| UGGUUGUGAGGAUAUACGUUUUUUAACUUUUGUUUUAUAUUGUAGAAGGCACAUGAGGAUCACCCAUGUUACGU | 0.0229 µM | 0.0308 µM | – | – |
| UGGUUGUGAGGAUAUCCAAUAUAUGACAUGAGGAUCACCCAUGUUUCCACUCGUACCUCCGGAGAAGGCACUUGGU | 0.0334 µM | 0.0284 µM | – | – |
| UGUAAUAUUAUAGGAUAUGGUUACGAUACGUAACCAGAAGGGUGAUUAUACUAUAAUCUAUACAUGAGGAUCACCCAUGUUUAU | – | – | 0.205 µM | 0.11 µM |
| UGUAUUAUCGGAGGAUAUCGAUAUCAAACAUGAGGAUCACCCAUGUUGAGGAUCACCCAUGUCCACGAGAAGGCCGGCGUACUC | – | – | 0.0257 µM | 0.0265 µM |
| UGUCAGAUGGUAGGAUAUCCAUAUCGCGUGUCCCUUUCCUAACAUGAGGAUCACCCAUGUCGGUGGGAGAAGGGCCGUAUGGUG | 0.0132 µM | 0.0121 µM | – | – |
| UGUCAUAUAUAGAAGGGUAGUAGGGUAUUACAUGAGGAUCACCCAUGUAUUAUAGGAUAUGUGUAUAGUUUUUAUUCAAGUAUA | 0.0228 µM | 0.017 µM | – | – |
| UGUCCACAUGAGGAUCACCCAUGUGAGGAUAUCCAUAAACACAUCGUAUGUGUAUUAUGGAGAAGGCACACACA | 0.0161 µM | 0.0219 µM | – | – |
| UGUCCAUAGCAGAAGGACAUGAAUAAACGUGAAAACAUGAGGAUCACCCAUGUAGGAUAUGCUAUGGACUAAGAGCGAAAGCUC | 0.0347 µM | 0.494 µM | – | – |
| UGUCCAUAGCAGAAGGACAUGAGGAUCACCCAUGUAAUCAUACAAAUAUAUGUAGGAUAUGCUAUGGACUAAGAGCGAAAGCUC | 0.00614 µM | 0.00674 µM | – | – |
| UGUCGGAGCAAAGGAUAUUACAUGAGGAUCACCCAUGUAUGAACCAAUAGCUGGAAACAGCAAUGUAAGAAGGCUGCUCCGACA | 0.00479 µM | 0.00581 µM | – | – |
| UGUCGGAGCAGAGGAUAUACAUGAGGAUCACCCAUGUAAUAAAGUGAAGCCUGGAAACGGGCAAUGUAGAAGGCUGCUCCGACA | 0.0113 µM | 0.0878 µM | – | – |
| UGUCGGAGCAGAGGAUAUACAUGAGGAUCACCCAUGUAAUAGGAUGAAGCCUGGAAACAGGCAAUGUAGAAGGCUGCUCCGACA | 0.0579 µM | 0.67 µM | – | – |
| UGUCGGAGCAGAGGAUAUACAUGAGGAUCACCCAUGUAAUAUGAUCUAGCCUGGAAACAGGCAAUGUAGAAGGCUGCUCCGACA | 0.0926 µM | 1.02 µM | – | – |
| UGUCGGAGCAGAGGAUAUUACAUGAGGAUCACCCAUGUAAGAACCAAUAGCUGGAAACAGCAAUGUAAGAAGGCUGCUCCGACA | 0.00527 µM | 0.0159 µM | – | – |
| UGUCGGAGCAGAGGAUAUUACAUGAGGAUCACCCAUGUAUGAACCAAUACCUGGAAACAGCAAUGUAAGAAGGCUGCUCCGACA | 0.0125 µM | 0.141 µM | – | – |
| UGUCGGAGCAGAGGAUAUUACAUGAGGAUCACCCAUGUAUGAACCAAUAGCUGGAAACAGCAAUGUAAGAAGGCUGCUCCGACA | 0.0375 µM | 0.531 µM | – | – |
| UGUCGGAGCAGAGGAUAUUACAUGAGGAUCACCCAUGUAUGAACCAAUAGCUGGAAACAGCAAUGUAAGAAGGCUUCUCCGACA | 0.00713 µM | 0.0459 µM | – | – |
| UGUCGGAGCAGAGGAUAUUACAUGAGGAUCACCCAUGUAUGAACCAAUAGCUGGAAACUGCAAUGUAAGAAGGCUGCUCCGACA | 0.0119 µM | 0.107 µM | – | – |
| UGUCGGAGCAGAGGAUAUUACAUGAGGAUCACCCAUGUAUGAGCCAAUAGCUGGAAACAGCAAUGUAAGAAGGCUGCUCCGACA | 0.0191 µM | 0.206 µM | – | – |
| UGUCGGAGCAGAGGAUAUUACAUGAGGAUCACCCAUGUAUGUACCAAUAGCUGGAAACAGCAAUGUAAGAAGGCUGCUCCGACA | 0.006 µM | 0.0247 µM | – | – |
| UGUGCGUAUGUGAGGAUAUGCUGGUCCUUGGAUCGGCAGAAGGCACAUGAGGAUCACCCAUGUGGUGUCGUUCG | 0.239 µM | 0.024 µM | – | – |
| UGUGCGUUGAUCUUCGAUCGGAGUACAUGAGGAUCACCCAUGUAGGAUAUUCAAAGACGCAGAUAGAAGAAGGACAUCGGAUUA | 0.0132 µM | 0.0111 µM | – | – |
| UGUGGGUCCGUUAGGAUAUUUACAGGCAUGCCUGUAAAGAAGGAACAUGAGGAUCACCCAUGUUUGACAAAUUU | 0.0169 µM | 0.0398 µM | – | – |
| UGUGUGUGGCAGGAUAUGCAGGUAAUAAGACGGGUAGAAGGGUCUACAUGAGGAUCACCCAUGUGGCCGGUUGG | 0.0161 µM | 0.0182 µM | – | – |
| UGUUACUAGGGAGGAUAUGGGAAGAUACAUGAGGAUCACCCAUGUUUAAGAAUGCCGAGAGGCAACUAGAAGGCCCUAGUACCU | – | – | 0.354 µM | 0.0231 µM |
| UGUUAGUAGACAGGAUAUUGAAUGUUAAGUAUUAACAUGAGGAUCACCCAUGUAUUAGAUUGGUACAAGAAGGGUCAAGUUUGU | – | – | 0.38 µM | 0.653 µM |

| Sequence | apparent Kd [1] | apparent Kd [2] | apparent Kd [3] | apparent Kd [4] |
| --- | --- | --- | --- | --- |
| UGUUGGAGCAGAGGAUAUUACAUGAGGAUCACCCAUGUAUGAACCAAUAGCUGGAAACAGCAAUGUAAGAAGGCUGCUCCGACA | 0.0121 µM | 0.161 µM | – | – |
| UGUUGUAUUACAGGAUAUCUAGUAUUUUUAUGUAGAGAAGGGUAUUCACAUGAGGAUCACCCAUGUAUAUACGAGGAAGUUGUG | – | – | 0.0397 µM | 0.0432 µM |
| UGUUGUAUUACAGGAUAUCUAUAAUUUUUAUUUAGAGAAGGGUAUUCACAUGAGGAUCACCCAUGUAUAUACGAGGAAGUUGUG | – | – | 0.0435 µM | 0.0458 µM |
| UGUUGUAUUACAGGAUAUCUAUUAUUUUGAUUUAGAGAAGGGUAUUCACAUGAGGAUCACCCAUGUAUAUACGAGGAAGUUGUG | – | – | 0.0477 µM | 0.0479 µM |
| UGUUGUAUUACAGGAUAUCUAUUAUUUUUACUUAGAGAAGGGUAUUCACAUGAGGAUCACCCAUGUAUAUACGAGGAAGUUGUG | – | – | 0.0542 µM | 0.056 µM |
| UGUUGUAUUACAGGAUAUCUAUUAUUUUUGUUUAGAGAAGGGUAUUCACAUGAGGAUCACCCAUGUAUAUACGAGGAAGUUGUG | – | – | 0.0535 µM | 0.0618 µM |
| UGUUGUUCAGGAUAUGGUGUGUUAUACAUGAGGAUCACCCAUGUGGGUCCUGAUUUGGCGUCAGAAGGGAAUGUUG | 0.486 µM | 0.406 µM | – | – |
| UGUUGUUUAGGAUAUACAUGAGGAUCACCCAUGUGACAAAAAUAUUUUACAAAACCAUGUAGAAGGAAAUGGCA | 0.0223 µM | 0.0482 µM | – | – |
| UGUUUUGAAGUAGGAUAUCAACACACAUGAGGAUCACCCAUGUUAGAUGUGGAUGUUGUAUGUUAUGAGAAGGACUUCGAUUCG | 0.0256 µM | 0.0954 µM | – | – |
| UGUUUUGUACAUGAGGAUCACCCAUGUUAAUAUGUGGUAGUCAGAAGGCAUUGUUUGAGAUAUUAUGAGGAUAUGAUUAGUCUG | – | – | – | 0.0439 µM |
| UUAAACGCAGGAUAUACAUUUUUUUUAUUAUCCUCAUAAAUACAUGAGGAUCACCCAUGUAGAAGGGCGAAAUU | 0.239 µM | 0.21 µM | – | – |
| UUAAAUCAUGUAGGAUAUGCAUGGCGAAGCUACGCAGAAGGACAUGAGGAUCACCCAUGUGCUAGCUACCGAGUACGGUGGCAA | 0.0649 µM | 0.251 µM | – | – |
| UUAAAUCAUGUAGGAUAUGCAUGGCGAAGCUACGCAGAAGGACAUGAGGAUCACCCAUGUUAUAGCGUCCGAUAAAGGAUGCAA | 0.0851 µM | 0.225 µM | – | – |
| UUAAAUCAUGUAGGAUAUGCAUGGCGAAGCUACGCAGAAGGACAUGAGGAUCACCCAUGUUAUAGCGUCUGAGUACAGAUGCAA | 0.0796 µM | 0.268 µM | – | – |
| UUAAAUCAUGUAGGAUAUGCAUGGCGAAGCUACGCAGAAGGACAUGAGGAUCACCCAUGUUAUAGCUAGGCAGUUCCCUGGCAA | 0.0702 µM | 0.214 µM | – | – |
| UUAAAUCAUGUAGGAUAUGCAUGGCGAAGCUACGCAGAAGGACAUGAGGAUCACCCAUGUUCUGGCUACCGGAUACGGUGGCAA | 0.0206 µM | 0.0836 µM | – | – |
| UUAAAUCGAAACAUGAGGAUCACCCAUGUGUUGUAAUUAAUAUAGGAUAUGUGUAUACUUUUAUGACAGAAGGAUGAUAAUACU | – | – | 0.0215 µM | 0.0144 µM |
| UUAAUCUAUACAGGAUAUCCAUACGCUGCAUACGGAGAAGGGUAACAAUCAUGAGGACAUGAGGAUCACCCAUGUUCUGAGCAU | – | – | 0.0117 µM | 0.0107 µM |
| UUAAUUAACAAGAAGGCUAACAUGAGGAUCACCCAUGUUGUACAUGGAUAUAGAGGAUAUUGCUAAUAAUUAUUUAUCUUAAUU | 0.0253 µM | 0.0194 µM | – | – |
| UUAAUUAAUUAAGCGCAAGAUCACAUGAGGAUCACCCAUGUAUAGGAUAUCAGCUCGAUUAGAGCUGAGAAGGAUACAUAGCGC | 0.203 µM | 0.568 µM | – | – |
| UUAAUUCGAAACAUGAGGAUCACCCAUGUGUUGUGGUUAAUAUAGGAUAUGUGUAUACUUUUAUGACAGAAGGAUGAUGGUACU | – | – | 0.0143 µM | 0.0118 µM |
| UUAAUUCUGAUUCUUGAAAUACAUGAGGAUCACCCAUGUUCACAGGAUAUUGAUUAUGUUAGUAACAAGAAGGGUGUAACAUAU | 0.0306 µM | 0.0856 µM | – | – |
| UUAAUUUUACAAGGAUAUCUAUUGUUAUUUCGACUUACAUGAGGAUCACCCAUGUUAAUAUAUUUAGAGAAGGUGUAUUUUCAG | – | – | 0.0994 µM | 0.0524 µM |
| UUACAGCAAGGAUAUACGGGCUGUGCUUUUCAUUUCUUACAACAUGAGGAUCACCCAUGUAGAAGGUGCAACAU | 0.0326 µM | 0.0737 µM | – | – |
| UUACCUUAUGAGAAGGCGAUCAUGAAACAUGAUCGAGGAUAUCAUGUAAACAUGAGGAUCACCCAUGUAUGGGUAUUAUGGUAU | – | – | 0.096 µM | 0.0239 µM |
| UUACGUCCCGUUUACAUGAGGAUCACCCAUGUCGAAAGAGCGGAGGAUAUGCUACCUAGUUGGUAGCAGAAGGUUGCAACGUCG | – | – | 0.0177 µM | 0.0283 µM |
| UUACUCAUGUAAGGAUAUGCAGCCGUUUCGGCUGCAGAAGGUACUAUAAUACAUGAGGAUCACCCAUGUCUUUUUAAUUUGUAC | – | – | 0.0357 µM | 0.0232 µM |
